In ChEMBL document CHEMBL1127446, “Structure-activity relationships of 1,2,4-triazolo[1,5-a] quinoxalines and their 1-deaza analogues imidazo[1,2-a]quinoxalines at the benzodiazepine receptor” (J Med Chem, 1994):

How the values were obtained:
[1] = target: T1, GABA-A receptor; anion channel (Bos taurus) (UniProt P10063+P08220+P20237+P08219+P10064+P22300); test: GABA ratio is measured by IC50 (compound)/IC50 (compound at 10 uM GABA; type: protein-complex assay
Summary of the method: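 [³H]flunitrazepam (0.2 nM) displacement in bovine brain membranes; IC50 from log-probit plots, measured without and with 10 μM GABA. Ratio = IC50 without GABA / IC50 with GABA, from five independent experiments; compounds dissolved in DMSO.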

[2] = target: GABA-A receptor; anion channel; test: Binding affinity to BZR receptor on bovine cerebral cortex by [3H]flunitrazepam displacement.; type: tissue-based
Summary of the method: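 Compounds first screened at 10 μM, then IC50 from log-probit plots and Ki derived from it. Ki given as mean ± SEM of four determinations.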

[3] = target: T1, GABA-A receptor; anion channel (Bos taurus); test: Binding affinity to BZR receptor of bovine cerebral cortex by [3H]flunitrazepam displacement at 10 uM; type: tissue-based
Summary of the method: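 Percent inhibition of specific binding measured with test compound at 10 μM, dissolved in DMSO.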

SMILES	Ratio [1]	Ki [2] [nM]	inhibition [3] [%]
Oc1nc2ccc(Cl)cc2n2nc(-c3ccco3)nc12	0.67	14.5	–
O=c1[nH]c2ccc(Cl)cc2n2nc(-c3ccsc3)nc12	–	15.9	–
Cn1c(=O)c2nc(-c3ccccc3)cn2c2ccccc21	–	–	2
Oc1nc2ccccc2n2nc(-c3ccco3)nc12	1.05	71.2	–
Oc1ccc(-c2nc3c(O)nc4ccccc4n3n2)cc1	0.9	67.5	–
O=c1[nH]c2ccc(Cl)cc2n2nc(-c3cccs3)nc12	–	17.4	–
Oc1nc2ccc(Cl)cc2n2nc(-c3cccc(F)c3)nc12	0.82	32.8	–
Oc1nc2ccc(Br)cc2n2nc(-c3ccco3)nc12	0.77	13.2	–
Oc1nc2ccccc2n2nc(-c3cccs3)nc12	0.92	21.8	–
COc1ccc(-c2cn3c(n2)c(O)nc2ccccc23)cc1	1.21	56.4	–
Oc1nc2ccccc2n2cc(-c3ccccc3)nc12	1.36	42.3	–
Oc1nc2ccccc2n2nc(-c3ccccc3F)nc12	1.04	8.9	–
Oc1nc2ccc(Cl)cc2n2nc(-c3ccoc3)nc12	0.84	9.8	–
COc1ccc(-c2nc3c(=O)[nH]c4ccc(Cl)cc4n3n2)cc1	–	5.4	–
Oc1nc2ccc(Cl)cc2n2nc(-c3cccs3)nc12	1.09	–	–
COc1ccc(-c2nc3c(O)nc4ccc(Cl)cc4n3n2)cc1	1.03	–	–
Oc1nc2ccc(Cl)cc2n2nc(-c3ccsc3)nc12	0.8	–	–
COc1ccc(-c2nc3c(O)nc4ccccc4n3n2)cc1	1.04	87.8	–
Oc1nc2ccccc2n2cc(-c3cccs3)nc12	1.13	15.9	–
Oc1nc2ccc(Cl)cc2n2nc(-c3ccccc3F)nc12	0.77	2.9	–
Oc1ccc(-c2nc3c(O)nc4ccc(Cl)cc4n3n2)cc1	0.88	29.8	–
